# Screening data (PubChem)
# TAAR1 antag – human TAAR1 antagonists, primary screen, Fluo-8 calcium fluorescence, CHO RD-HGA16 cells | Trace amine-associated receptor 1 (Homo sapiens), Q96RJ0 | antagonist | inhibition, % at 3 µM | actives 1.5% (n = 360,000) | AID 624466, 2012;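 active means inhibition above a per-plate cutoff, the mean inhibition of test compounds on that plate plus 3 SD, cut at about 49% in these data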
#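 Test system: hTAAR1-expressing CHO RD-HGA16 cells, Gα16-coupled; Probe or stimulus: EC80 β-phenethylamine stimulus; Compound dosing: single nominal final test compound concentration of 3 µM; Timing: 140 s kinetic read after compound, 140 s after agonist; Signal: Fluo-8 calcium-sensitive fluorescence; Measure: % inhibition of agonist calcium response; Controls: DMSO and EC80 PEA controls.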
# OX1R antag-1 – OX1R (HCRTR1) antagonists, primary screen, fluorescence, CHO/OX1R cells, Fluo-8 calcium, orexin A; Orexin/Hypocretin receptor type 1 (Homo sapiens), O43613; actives 0.43% (n = 330,000); inhibition, % at 5 µM; Fluo-8 calcium fluorescence; AID 434989, 2010;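 active means inhibition above its plate's threshold, mean inhibition of all tested compounds on the plate plus 3 SD, cut at about 37% in these data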
# Target sequence (O43613 whole entry, looked up): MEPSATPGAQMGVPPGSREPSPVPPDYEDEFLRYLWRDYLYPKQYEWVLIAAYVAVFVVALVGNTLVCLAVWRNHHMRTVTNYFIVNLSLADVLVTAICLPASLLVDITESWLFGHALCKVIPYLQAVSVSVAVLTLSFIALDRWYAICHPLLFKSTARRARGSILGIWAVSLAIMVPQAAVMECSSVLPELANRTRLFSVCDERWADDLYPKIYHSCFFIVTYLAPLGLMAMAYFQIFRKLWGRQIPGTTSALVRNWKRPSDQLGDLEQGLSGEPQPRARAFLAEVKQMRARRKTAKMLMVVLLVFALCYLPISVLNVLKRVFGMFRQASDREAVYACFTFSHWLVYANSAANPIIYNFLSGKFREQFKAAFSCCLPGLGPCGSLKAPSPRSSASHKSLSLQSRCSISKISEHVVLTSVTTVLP
# TAAR1 agonist – human TAAR1 agonists, primary screen, Fluo-8 calcium fluorescence, CHO RD-HGA16 cells | actives 0.99% (n = 360,000) | vehicle wells 0%, saturating PEA agonist 100% | activation, % at 3 µM | Trace amine-associated receptor 1 (Homo sapiens), Q96RJ0;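 active means activation above the mean activation of all test compounds in the run plus 3 SD, cut at about 38% in these data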
#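 Test system: RD-HGA16 (CHO) cells co-expressing Gα16 and hTAAR1 / Benchmarks: DMSO vehicle as 0%, PEA at EC100 as 100% / Repeats: no replicates (n 1) / Measure: % activation from peak over basal fluorescence ratio, DMSO-to-PEA scaled / Timing: 17-24 h plating, Fluo-8 75 min 37 °C, 30 min RT / Technique: kinetic Fluo-8 calcium fluorescence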
# CHO parental Ca – ATP-evoked calcium signal inhibitors, parental CHO, primary screen, counter-screen for OX1R antagonist project, cell-based, fluorescence, Fluo-8 calcium dye; parental CHO-K1, ATP-induced calcium, Fluo-8 fluorescence; inhibition, % at 5.6 µM; actives 0.63% (n = 330,000);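 active means inhibition above that plate's mean sample inhibition plus 3 SD, cut at about 26% in these data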
#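 Material: Parental CHO cells | Reagent: ATP | Compound dosing: Single nominal dose of 5.6 µM per compound | Detection: Intracellular calcium via Fluo-8 no-wash fluorescent dye | Read-out: % inhibition of ATP-induced calcium mobilization | Benchmarks: Low control ATP plus DMSO, high control DMSO only | Replicates: Singlicate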
# GPR7 antagonist – GPR7 receptor antagonists, primary screen, cell-based, fluorescence, single concentration. actives 1.1% (n = 290,000). inhibition, % at 4.4 µM. GPR7-expressing cells, fluorescence antagonist assay. Neuropeptides B/W receptor type 1 (Homo sapiens), P48145. AID 1861, 2009; in the data active means inhibition above about 16%, passing the limit was not always enough;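 further: cells stimulated with the agonist NPW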
# OX1R antag-2 – antagonists of human orexin 1 receptor (OX1R). OX1R-expressing cells, FRET antagonist read-out. inhibition, % at 6.6 µM. actives 1.8% (n = 330,000). AID 485270, 2010; in the data active means inhibition mostly above about 38%, no sharp cut-off; inactive means mostly below about 40%
# TAAR1 nonsel count – nonselective antagonists in TAAR1 counter-screen cells, counter-screen for hTAAR1 antagonist project, cell-based, fluorescence, calcium | shares compounds with TAAR1 antag | counterscreen cell line, antagonist mode | inhibition, % at 3 µM | actives 77% (n = 2,400) | AID 651780, 2012; in the data active means inhibition above about 22%;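 further: CHO-Ga16 host cells stimulated with ATP at an EC80 level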
# TAAR1 ant conf – human TAAR1 antagonists, retest of hits, confirmation, cell-based, fluorescence | shares compounds with TAAR1 antag | TAAR1-expressing cells, fluorescence antagonist read-out | inhibition, % at 3 µM | actives 40% (n = 2,400); in the data active means inhibition above about 49%;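 further: CHO-Ga16 host cells challenged with agonist PEA near its EC80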
# Ga16 nonsel ag – calcium activation in Ga16-expressing cells, counter-screen for TAAR1 antagonist project, cell-based, fluorescence; shares compounds with TAAR1 antag; activation, % at 3 µM; agonist counterscreen; AID 651953, 2012; actives 18% (n = 2,400); in the data active means activation above about 12%
# TAAR1 ag counter – TAAR1 activation by candidate antagonists – cell-based, fluorescence, counter-screen for TAAR1 antagonist project. shares compounds with TAAR1 antag. hTAAR1 cell line, agonist mode. activation, % at 3 µM. actives 2% (n = 2,400). AID 651955, 2012; in the data active means activation above about 37%;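 further: CHO cells stably expressing TAAR1 with calcium dye readout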
# Numbers stand for hits; i = inactive; nt = no result given. Rows were chosen to be rich in hits. Some 4.6% of all compounds tested hit in one or more screens of this group.
SMILES,TAAR1 antag,OX1R antag-1,TAAR1 agonist,CHO parental Ca,GPR7 antagonist,OX1R antag-2,TAAR1 nonsel count,TAAR1 ant conf,Ga16 nonsel ag,TAAR1 ag counter
Cc1cc(C)nc(SCC(=O)Nc2ncc3c(n2)CCCC3=O)n1,i,i,i,i,i,i,nt,nt,nt,nt
Cc1cccc(N2CCN(C(=O)c3ccc(Cl)c(NC4=NC5CS(=O)(=O)CC5S4)c3)CC2C)c1 (centres undefined),56.0,i,i,i,i,i,26.4,i,i,i
CCNC(=O)CC1C(=O)N(c2ccc(F)cc2)C(=O)N1CCc1ccc(OC)cc1 (centres undefined),i,i,i,i,i,i,nt,nt,nt,nt
O=C(NC(=S)NNC(=O)c1ccccc1O)c1cccs1,i,i,i,i,i,i,nt,nt,nt,nt
COc1ccc(S(=O)(=O)N2CCCCCC2)cc1C(=O)N(C)CC(=O)Nc1ccc(Cl)c(Cl)c1,i,i,i,i,nt,i,nt,nt,nt,nt
COC(=O)c1ccc(C)c(NC(=O)CSc2nnc3ccccn23)c1,87,i,i,i,nt,i,i,i,i,i
O=C1CC(c2ccco2)CC2=C1C1c3ccccc3C(=O)N1c1ccccc1N2 (centres undefined),64,i,i,i,i,i,24,i,i,i
COc1ccccc1C(=O)N/C(=C\c1ccccc1)C(=O)NCc1ccco1,i,i,i,i,i,i,nt,nt,nt,nt
COc1ccc(C)cc1NC(=O)Cc1csc(NC(=O)Nc2ccccc2OC)n1,72.6,nt,i,nt,nt,nt,26.9,i,i,i
Cc1ccc(C)c(N(CC(=O)Nc2ccccc2C(=O)NCc2ccco2)S(=O)(=O)c2ccccc2)c1,79,i,i,i,i,i,35,58,i,i
COc1ccc(Cc2nnc(NC(=O)Cc3cccs3)s2)cc1OC,57.4,i,i,i,i,i,i,i,i,i
O=C(/C=C/c1ccccc1)Nc1cccc(C(=O)NCCCc2ccccc2)c1,77,nt,i,nt,nt,nt,35,50,i,i
COc1ccc(C(C(=O)NC2CCCC2)N(C(=O)c2ccco2)c2ccccc2OC)cc1 (centres undefined),i,i,i,i,i,i,nt,nt,nt,nt
COc1ccc(-c2cn3cc(C)ccc3n2)cc1Br,i,i,i,i,i,i,nt,nt,nt,nt
Cc1ccc2cc(C#N)c(N3CCN(C(=O)c4ccccc4)CC3)nc2c1,71,i,i,i,i,i,34,i,i,i
O=C1c2ccccc2C(=O)N1CCC#Cc1ccc2cc(CCCO)oc(=O)c2c1,69.0,i,i,i,nt,i,61.3,75.5,23.8,i
CCC1Oc2ccc(C)cc2N(CC(=O)NCC2COc3ccccc3O2)C1=O (centres undefined),67,i,i,i,i,i,24,49,i,i
CCCCOc1ccc(CNn2c(C)nc3ccccc3c2=O)cc1,59,i,i,i,i,i,29,i,i,i
Cc1cc(C)c(C#N)c(SCc2nnc(-c3ccccc3[N+](=O)[O-])o2)n1,i,i,i,i,i,i,nt,nt,nt,nt
